Measurements taken from ChEMBL document CHEMBL1139543, “Antineoplastic agents. 445. Synthesis and evaluation of structural modifications of (Z)- and (E)-combretastatin A-41” (J Med Chem, 2005).
Converted amounts (≈) assume the structure as drawn.

Key:
BXPC-3 = assay: Growth inhibition against human pancreas carcinoma cell line (BxPC-3); format: functional
SK-N-SH = assay: Growth inhibition against human neuroblastoma cell line (SK-N-SH); format: functional
SW-1736 = assay: Growth inhibition against human thyroid cell line( SW 1736); format: functional
NCI-H460 = assay: Growth inhibition against human lung-NSC NCI-H460 cell line; format: functional
P388 = assay: Effective dose against murine P388 leukemia cell line; format: functional; conditions: Mus musculus, read-out: ED50 (the source's name)
FaDu = assay: Growth inhibition against human pharynx FADU cell line; format: functional
Tubulin beta-1 chain = Tubulin beta-1 chain (Homo sapiens, UniProt Q9H4B7); assay: Inhibition of tubulin polymerization upon incubation for 20 min at 30 degree C
Method in brief: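 Purified tubulin at 10 µM (1.0 mg/mL) in 0.8 M monosodium glutamate, pH 6.6, with 4% (v/v) DMSO and varying compound concentrations. Preincubated 15 min at 37 °C, chilled on ice, then GTP (0.4 mM) added. Warmed from 0 °C to 30 °C, and assembly followed 20 min by turbidity at 350 nm. IC50 interpolated; at least two determinations; SD reported.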

DU-145 = assay: Growth inhibition against human prostate cell line (DU-145); format: functional
Candida albicans [1] = assay: Minimum inhibitory concentration against Candida albicans was determined in the disk diffusion assay; value ranges from 25-50 ug/disk; format: functional
Method in brief: (§1)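 Disk diffusion on Sabouraud Dextrose Agar. MIC taken as the lowest drug amount giving a clear zone of growth inhibition.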

Staphylococcus aureus = assay: Minimum inhibitory concentration against Staphylococcus aureus was determined in the disk diffusion assay; value ranges from 25-50 ug/disk; format: functional
Streptococcus pneumoniae = assay: Minimum inhibitory concentration against Streptococcus pneumoniae was determined in the disk diffusion assay; value ranges from 50-100 ug/disk; format: functional
Micrococcus luteus = assay: Minimum inhibitory concentration against Micrococcus luteus was determined in the disk diffusion assay; value ranges from 12.5-25 ug/disk
Neisseria gonorrhoeae [2] = assay: Minimum inhibitory concentration against Neisseria gonorrhoeae was determined in the disk diffusion assay; value ranges from 50-100 ug/disk; format: functional
Cryptococcus neoformans = assay: Minimum inhibitory concentration against Cryptococcus neoformans was determined in the disk diffusion assay; value ranges from 6.25-12.5 ug/disk; format: functional
Candida albicans [3] = assay: Minimum inhibitory concentration against Candida albicans was determined in the disk diffusion assay; value ranges from 50-100 ug/disk; format: functional; method in brief: as §1
Neisseria gonorrhoeae [4] = assay: Minimum inhibitory concentration against Neisseria gonorrhoeae was determined in the disk diffusion assay; value ranges from 12.5-25 ug/disk; format: functional

Sequence of Tubulin beta-1 chain (Q9H4B7 whole entry): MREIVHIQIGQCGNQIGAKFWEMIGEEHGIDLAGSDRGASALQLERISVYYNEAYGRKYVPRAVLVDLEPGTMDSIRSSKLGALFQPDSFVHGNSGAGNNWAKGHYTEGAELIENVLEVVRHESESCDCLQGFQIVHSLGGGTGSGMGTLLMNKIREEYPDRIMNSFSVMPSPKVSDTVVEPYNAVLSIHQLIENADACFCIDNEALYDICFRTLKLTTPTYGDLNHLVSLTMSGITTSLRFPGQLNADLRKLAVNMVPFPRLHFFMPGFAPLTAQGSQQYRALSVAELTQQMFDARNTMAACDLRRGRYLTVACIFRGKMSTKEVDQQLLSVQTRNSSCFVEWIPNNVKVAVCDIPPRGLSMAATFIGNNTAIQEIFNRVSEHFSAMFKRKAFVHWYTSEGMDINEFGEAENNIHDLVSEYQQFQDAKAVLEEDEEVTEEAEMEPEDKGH

GI50 (BXPC-3) [µg/mL] | GI50 (SK-N-SH) [µg/mL] | GI50 (SW-1736) [µg/mL] | GI50 (NCI-H460) [µg/mL] | EC50 (P388) [µg/mL] | GI50 (DU-145) [µg/mL] | MIC (Candida albicans [1]) [ug/disk] | MIC (Staphylococcus aureus) [ug/disk] | MIC (Streptococcus pneumoniae) [ug/disk] | MIC (Micrococcus luteus) [ug/disk] | MIC (Neisseria gonorrhoeae [2]) [ug/disk] | MIC (Cryptococcus neoformans) [ug/disk] | MIC (Candida albicans [3]) [ug/disk] | MIC (Neisseria gonorrhoeae [4]) [ug/disk] | SMILES | GI50 (FaDu) [µg/mL] | IC50 (Tubulin beta-1 chain) [µM]
37.2 | 0.28 | 0.1 | 0.36 | 1.94 | 0.33 | 50 | 50 | 100 | 25 |  |  |  |  | COc1ccc(/C=C\c2cc(OC)c(OC)c(OC)c2)cc1OCC[N+](C)(C)C.[I-] | 0.24 | 
2.7 (≈ 7.13 µM) | 2 (≈ 5.28 µM) | 4.7 (≈ 12.4 µM) | 3.7 (≈ 9.77 µM) | 2.9 (≈ 7.65 µM) | 3.4 (≈ 8.97 µM) |  |  |  |  |  |  |  |  | COc1ccc(/C=C\c2cc(OC)c(OC)c(OC)c2)cc1OCCCl | 4.6 (≈ 12.1 µM) | > 40
0.015 (≈ 0.0437 µM) | 0.01 (≈ 0.0291 µM) | 0.8 (≈ 2.33 µM) | 0.4 (≈ 1.16 µM) | 0.9 (≈ 2.62 µM) | 0.11 (≈ 0.32 µM) |  |  |  |  |  |  |  |  | COc1ccc(/C=C\c2cc(OC)c(OC)c(OC)c2)cc1N(C)C | 0.09 (≈ 0.262 µM) | 
0.26 (≈ 0.694 µM) | 0.18 (≈ 0.481 µM) | 0.38 (≈ 1.01 µM) | 0.37 (≈ 0.988 µM) | 0.63 (≈ 1.68 µM) | 0.43 (≈ 1.15 µM) |  |  |  |  | 100 |  |  |  | COc1ccc(/C=C\c2cc(OC)c(OC)c(OC)c2)cc1OCCCO | 0.63 (≈ 1.68 µM) | 6.5
> 10 | 8.1 (≈ 21.6 µM) | 11.6 (≈ 31 µM) | > 10 | 6.8 (≈ 18.2 µM) | 4.5 (≈ 12 µM) |  |  |  |  |  |  |  |  | COc1ccc(/C=C/c2cc(OC)c(OC)c(OC)c2)cc1OCCCO | 2.3 (≈ 6.14 µM) | 
5 (≈ 16.5 µM) | 5.5 (≈ 18.2 µM) | > 10 | 4.9 (≈ 16.2 µM) | 4.49 (≈ 14.9 µM) | 6.3 (≈ 20.8 µM) |  |  |  |  |  | 12.5 | 100 | 25 | COc1ccc(/C=C/c2cc(OC)c(O)c(OC)c2)cc1O | 3.2 (≈ 10.6 µM) | 14
2.7 (≈ 6.16 µM) | 3 (≈ 6.84 µM) | 1 (≈ 2.28 µM) | 0.42 (≈ 0.958 µM) | 2.87 (≈ 6.55 µM) | 0.59 (≈ 1.35 µM) |  |  |  |  |  |  |  |  | COc1ccc(/C=C\c2cc(OC)c(OC)c(OC)c2)cc1OCCOS(C)(=O)=O | 0.41 (≈ 0.935 µM) | > 40

SMILES | GI50 (BXPC-3) [µg/mL] | GI50 (SK-N-SH) [µg/mL] | GI50 (SW-1736) [µg/mL] | GI50 (NCI-H460) [µg/mL] | EC50 (P388) [µg/mL] | GI50 (DU-145) [µg/mL] | MIC (Candida albicans [1]) [ug/disk] | MIC (Staphylococcus aureus) [ug/disk] | MIC (Streptococcus pneumoniae) [ug/disk] | MIC (Micrococcus luteus) [ug/disk] | MIC (Neisseria gonorrhoeae [2]) [ug/disk] | MIC (Cryptococcus neoformans) [ug/disk] | MIC (Candida albicans [3]) [ug/disk] | MIC (Neisseria gonorrhoeae [4]) [ug/disk] | GI50 (FaDu) [µg/mL] | IC50 (Tubulin beta-1 chain) [µM]
COc1ccc(/C=C/c2cc(OC)c(OC)c(OC)c2)cc1Br | 0.34 (≈ 0.897 µM) | 0.4 (≈ 1.05 µM) | 10.8 (≈ 28.5 µM) | 0.36 (≈ 0.949 µM) | 3.08 (≈ 8.12 µM) | 0.46 (≈ 1.21 µM) |  |  |  |  |  |  |  |  | 11.4 (≈ 30.1 µM) | 31
COc1ccc(/C=C\c2cc(OC)c(OC)c(OC)c2)cc1[N+](=O)[O-] | 0.029 (≈ 0.084 µM) | 0.014 (≈ 0.0405 µM) | 0.0067 (≈ 0.0194 µM) | 0.0038 (≈ 0.011 µM) | 2.4 (≈ 6.95 µM) | 0.047 (≈ 0.136 µM) |  |  |  |  |  |  |  |  | 0.047 (≈ 0.136 µM) | 2.6
COc1ccc(/C=C\c2cc(OC)c(OC)c(OC)c2)cc1Br | 0.007 (≈ 0.0185 µM) | 0.002 (≈ 0.00527 µM) | 0.034 (≈ 0.0897 µM) | 0.033 (≈ 0.087 µM) | 0.16 (≈ 0.422 µM) | 0.027 (≈ 0.0712 µM) |  |  |  |  |  |  |  |  | 0.0058 (≈ 0.0153 µM) | 1.1
COc1ccc(/C=C/c2cc(OC)c(OC)c(OC)c2)cc1[N+](=O)[O-] | > 10 | 7.3 (≈ 21.1 µM) | 2.8 (≈ 8.11 µM) |  | > 10 | > 10 |  |  |  |  |  |  |  |  | 3.8 (≈ 11 µM) | 
COc1ccc(/C=C\c2cc(OC)c(OC)c(OC)c2)cc1OC(=O)N(CCCl)CCCl | 2.8 (≈ 5.78 µM) | 0.14 (≈ 0.289 µM) | 0.72 (≈ 1.49 µM) | 0.37 (≈ 0.764 µM) | 0.074 (≈ 0.153 µM) | 0.31 (≈ 0.64 µM) |  |  |  |  |  |  |  |  | 0.15 (≈ 0.31 µM) | > 40
